Laboratory results published in ChEMBL document CHEMBL4002637, “Synthesis, characterization, in vitro SAR and in vivo evaluation of N,N'bisnaphthylmethyl 2-alkyl substituted imidazolium salts against NSCLC” (Bioorg Med Chem Lett, 2017).
Active and inactive are the calls of the source. No cut-off for these calls is given here.

Legend:
NCI-H460 [1] = assay: Antiproliferative activity against human NCI-H460 cells using 10% 2-HPbetaCD compound formulation after 72 hrs by MTT assay; type: functional, cell-based; settings: NCI-H460, 72 h
Summary of the method: (§1)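 MTT anti-proliferation on NSCLC lines. Compounds dissolved in DMSO, diluted with water to 1% DMSO, then into growth medium (max 0.032% DMSO on cells); or dissolved in 10% (w/v) 2-HPβCD in water, then diluted (max 0.008% w/w 2-HPβCD in wells; vehicle controls at 0.008%). IC50 = concentration giving 50% loss of viability versus control cells. Cisplatin dissolved in water with stirring.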

NCI-H1975 [2] = assay: Antiproliferative activity against human NCI-H1975 cells using 1% DMSO/water compound formulation after 72 hrs by MTT assay; type: functional, cell-based; settings: NCI-H1975, 72 h; summary of the method: as §1
NCI-H1975 [3] = assay: Antiproliferative activity against human NCI-H1975 cells using 10% 2-HPbetaCD compound formulation after 72 hrs by MTT assay; type: functional, cell-based; settings: NCI-H1975, 72 h; summary of the method: as §1
A549 [4] = assay: Antiproliferative activity against human A549 cells using 10% 2-HPbetaCD compound formulation after 72 hrs by MTT assay; type: functional, cell-based; settings: A549, 72 h; summary of the method: as §1
HCC827 [5] = assay: Antiproliferative activity against human HCC827 cells using 1% DMSO/water compound formulation after 72 hrs by MTT assay; type: functional, cell-based; settings: HCC827, 72 h; summary of the method: as §1
HCC827 [6] = assay: Antiproliferative activity against human HCC827 cells using 10% 2-HPbetaCD compound formulation after 72 hrs by MTT assay; type: functional, cell-based; settings: HCC827, 72 h; summary of the method: as §1
[7] = Aqueous solubility of the compound in water; type: physicochemical; settings: buffer
[8] = Solubility of the compound in 1% DMSO/water solution; type: physicochemical; settings: buffer
NCI-H1975 [9] = assay: Potency index, ratio of compound cisplatin IC50 to compound IC50 for human NCI-H1975 cells using 1% DMSO/water compound formulation; type: functional
NCI-H1975 [10] = assay: Potency index, ratio of compound cisplatin IC50 to compound IC50 for human NCI-H1975 cells using 10% 2-HPbetaCD compound formulation; type: functional
[11] = Solubility of the compound in 10% 2-HPbetaCD/water solution; type: physicochemical; settings: buffer
HOP-62 [12] = assay: Growth inhibition of human HOP62 cells assessed as cell growth at 10 uM after 24 hrs by SRB assay relative to control; type: functional; settings: HOP-62, 24 h, read-out: Activity
Summary of the method: (§2)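 NCI DTP one-dose screen: cells plated at density set by doubling rate, incubated overnight, then exposed to compound at 10 μM for 24 hours. Growth percentage from protein density at end versus start of experiment, relative to initial cell number.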

HOP-92 [13] = assay: Growth inhibition of human HOP92 cells assessed as cell growth at 10 uM after 24 hrs by SRB assay relative to control; type: functional; settings: HOP-92, 24 h, read-out: Activity; summary of the method: as §2
NCI-H226 = assay: Growth inhibition of human NCI-H226 cells assessed as cell growth at 10 uM after 24 hrs by SRB assay relative to control; type: functional; settings: NCI-H226, 24 h, read-out: Activity; summary of the method: as §2
NCI-H23 = assay: Growth inhibition of human NCI-H23 cells assessed as cell growth at 10 uM after 24 hrs by SRB assay relative to control; type: functional; settings: NCI-H23, 24 h, read-out: Activity; summary of the method: as §2
NCI-H322M [14] = assay: Growth inhibition of human NCI-H322M cells assessed as cell growth at 10 uM after 24 hrs by SRB assay relative to control; type: functional; settings: read-out: Activity; summary of the method: as §2
NCI-H460 [15] = assay: Growth inhibition of human NCI-H460 cells assessed as cell growth at 10 uM after 24 hrs by SRB assay relative to control; type: functional; settings: NCI-H460, 24 h, read-out: Activity; summary of the method: as §2
A549 [16] = assay: Growth inhibition of human A549 cells after 24 hrs by SRB assay; type: functional; settings: A549, 24 h
EKVX = assay: Growth inhibition of human EKVX cells after 24 hrs by SRB assay; type: functional
HOP-62 [17] = assay: Growth inhibition of human HOP62 cells after 24 hrs by SRB assay; type: functional; settings: HOP-62, 24 h
HOP-92 [18] = assay: Growth inhibition of human HOP92 cells after 24 hrs by SRB assay; type: functional; settings: HOP-92, 24 h
NCI-H322M [19] = assay: Growth inhibition of human NCI-H322M cells after 24 hrs by SRB assay; type: functional
NCI-H460 [20] = assay: Growth inhibition of human NCI-H460 cells after 24 hrs by SRB assay; type: functional; settings: NCI-H460, 24 h
NCI-H460 [21] = assay: Induction of apoptosis in human NCI-H460 cells assessed as morphological changes at 40 uM up to 3 hrs by Annexin V-FITC/propidium iodide staining based fluorescence microscopic method; type: functional, cell-based
NCI-H460 [22] = assay: Induction of apoptosis in human NCI-H460 cells at 40 uM up to 1 hr using 1% DMSO/water compound formulation by Annexin V-FITC/propidium iodide staining based fluorescence microscopic method; type: functional, cell-based
NCI-H460 [23] = assay: Induction of apoptosis in human NCI-H460 cells assessed as blebbing at 40 uM up to 6 hrs using 1% DMSO/water compound formulation by Annexin V-FITC/propidium iodide staining based fluorescence microscopic method; type: functional, cell-based
NCI-H460 [24] = assay: Disruption of mitochondrial membrane potential in human NCI-H460 cells at 40 uM up to 1 hr […] by JC1/DAPI staining based confocal microscopic method; type: functional, cell-based
Mus musculus [25] = assay: Acute toxicity in C57BL/6 mouse assessed as weight loss at 20 mg/kg, ip administered as 20% 2HPbetaCD formulation; type: organism-based; settings: in vivo
Summary of the method: (§3)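 Female/male not stated; C57BL/6 mice received 20 mg/kg IP on day zero in 100 μL of 20% (w/v) 2-HPβCD, then a second 15 mg/kg IP dose on day fourteen. Vehicle controls got 100 μL of 20% 2-HPβCD IP on days 0, 7, 14, 21, 25 and 29. Body weight and behaviour were monitored throughout, with survival plotted Kaplan-Meier.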

Mus musculus [26] = assay: Acute toxicity in C57BL/6 mouse assessed as weight regain at 20 mg/kg, ip administered as 20% 2HPbetaCD formulation measured on day 4 to 14 post dose; type: organism-based; settings: in vivo; summary of the method: as §3
Mus musculus [27] = assay: Acute toxicity in C57BL/6 mouse assessed as weight loss at 20 mg/kg, ip administered as 20% 2HPbetaCD formulation on day 1 followed by redosing with 15 mg/kg, ip on day 14 relative to control; type: organism-based; settings: in vivo
Summary of the method: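 C57BL/6 mice given IP 100 μL of 20 mg/kg (based on 20 g mean mass) in 20% w/v 2-HPβCD on day 0, then 15 mg/kg on day 14. Vehicle mice received 2-HPβCD on days 0, 7, 14, 21, 25 and 29. Body weight, behaviour and survival monitored.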

Mus musculus [28] = assay: Acute toxicity in C57BL/6 mouse assessed as lethargic movement at 20 mg/kg, ip administered as 20% 2HPbetaCD formulation on day 1 followed by redosing with 15 mg/kg, ip on day 14 measured on day 15 post first dose; type: organism-based; settings: in vivo; summary of the method: as §3
[29] = read-out: LC50 (the source's name)

With `CCc1n(Cc2ccc3ccccc3c2)cc[n+]1Cc1ccc2ccccc2c1.[Br-]` the IC50 (NCI-H460 [1]) was 990 nM, the IC50 (NCI-H1975 [2]) was 660 nM and the IC50 (NCI-H1975 [3]) was 560 nM. For the same molecule, the IC50 (A549 [4]) was 2340 nM, the IC50 (HCC827 [5]) was 1150 nM and the IC50 (HCC827 [6]) was 970 nM. The solubility [7] was less than 500 µg/mL, the solubility [8] was “Soluble” and the “Ratio IC50” value (NCI-H1975 [9]) was 15. The “Ratio IC50” value (NCI-H1975 [10]) was 17, the solubility [11] was greater than 4400 µg/mL and the growth at 10 µM (HOP-62 [12]) was 11.9%. For the same molecule, the growth at 10 µM (HOP-92 [13]) was -31.4%, the growth at 10 µM (NCI-H226) was 6.75% and the growth at 10 µM (NCI-H23) was -14.6%. For the same molecule, the growth at 10 µM (NCI-H322M [14]) was 44.3%, the growth at 10 µM (NCI-H460 [15]) was 5.54% and the GI50 (A549 [16]) was 2590 nM. It also gave a TGI (A549 [16]) of 13900 nM, a CC50 (A549 [16]; [29]) of 57900 nM and a GI50 (EKVX) of 766 nM. For the same molecule, the LC50 (EKVX) was 35800 nM, the TGI (EKVX) was 5550 nM and the GI50 (HOP-62 [17]) was 1420 nM. For the same molecule, the LC50 (HOP-62 [17]) was 9360 nM, the TGI (HOP-62 [17]) was 3650 nM and the GI50 (HOP-92 [18]) was 338 nM. For the same molecule, the TGI (HOP-92 [18]) was 1770 nM, the CC50 (HOP-92 [18]; [29]) was 1770 nM and the GI50 (NCI-H322M [19]) was 2120 nM. For the same molecule, the LC50 (lethal concentration 50%) (NCI-H322M [19]) was 6710 nM, the TGI (NCI-H322M [19]) was 6710 nM and the GI50 (NCI-H460 [20]) was 724 nM. For the same molecule, the TGI (NCI-H460 [20]) was 2150 nM, the CC50 (NCI-H460 [20]; [29]) was 2150 nM and the Activity (NCI-H460 [21]) was “inactive”. For the same molecule, the Activity (NCI-H460 [22]) was “Active”, the Activity (NCI-H460 [23]) was “Active” and the Activity (NCI-H460 [24]) was “Active”. For the same molecule, the Activity (Mus musculus [25]) was “Toxic”, the Activity (Mus musculus [26]) was “Toxic” and the Activity (Mus musculus [27]) was 6%. The Activity (Mus musculus [28]) was “Toxic”.
